From PubChem
In the library only some 1.9% were active in any assay of this set; here they are far more common.
Xi reactivation = X-chromosome reactivation activator; actives 0.055% (n = 360,000); AID 743238; activation, % at 7.58 µM; XiGFP mouse fibroblasts, % GFP-positive cells imaging, 3 d; cells co-treated with 5-aza-dC sensitizer; scaled so ellipticine positive control = 100%;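 active = mean normalized replicate activation at least 10% and every replicate at or above 10%; inconclusive = only one of the two criteria met; inactive = mean below 10% and not all replicates reach 10%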;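 note: 0% = median of on-plate neutral control wells and 100% = ellipticine 6 µM median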
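Material: SV40-immortalized XiGFP fibroblast cells, line 68-5-11 | Buffer or medium: DMEM containing 5-aza-dC | Dosing: One concentration, pinned | Times: 3 d treatment, 15 min room-temperature fixation | Controls: Ellipticine 6 µM positive control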
F508del corr = correctors of CFTR F508del function in bronchial epithelial cells; CFBE cells, YFP halide quenching; stimulated with forskolin plus potentiator P3; % fluorescence drop versus neutral controls; activity (quench increase), % at 7.58 µM; actives 0.36% (n = 350,000);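 active = mean added fluorescence quench of at least 8% versus neutral control, with both replicates also reaching 8%; inconclusive = only one of the mean or replicate conditions met; inactive = mean below 8% and not both replicates reaching 8%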;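 note: cells transiently co-express mutant CFTR-F508del with the halide-sensitive YFP; corrector assay measuring rescue of mutant channel to the surface after 24 h compound exposure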
DENV2 CPE rescue = DENV2-induced cell death inhibition | DENV2-infected cells, cytopathic effect rescue, plate reader | AID 651640 | CPE inhibition, % at 9.99 µM | actives 1.7% (n = 350,000); in the data active = CPE inhibition above about 20%, passing the limit was not always enough; inconclusive = no clear call, values can overlap the other calls; tested in BHK-21 cells;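 note: 0% = median of neutral control wells and 100% = median of positive control wells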
FN deposit inh = fibronectin deposition inhibition; AH1F fibroblasts, Alexa488-fibronectin deposition fluorescence, overnight; inhibition, % at 12.6 µM; actives 0.086% (n = 350,000);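 active = mean inhibition across replicates of 30% or more, regardless of how many single replicates reach that level; inconclusive = mean under 30% yet at least half of replicates reach 30%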;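 note: positive control wells lacked labelled fibronectin entirely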
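Assay system: AH1F fibroblasts / Quantity: 10000 cells per well / Medium: DMEM plus 2% serum, read in PBS / Reagent: labelled fibronectin 24 nM / Dosing: single dose, pinned / Times: 1 h cell attachment, overnight exposure to compound and label / Signal: fluorescence, ex 485 nm, em 525 nm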
Cneo AK release = causes C. neoformans cell lysis; adenylate kinase release luminescence, 4 h; normalised: neutral wells 0, clomiphene wells 100; lysis activity, % at 15 µM; actives 0.2% (n = 360,000);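 active = mean lysis activity across replicates of at least 80%, whatever share of replicates individually reach that level; inactive = mean lysis activity below 80%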
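Test system: log-phase Cryptococcus neoformans yeast cells; Quantity: yeast cell density of 5 × 10^6 cells/mL; Buffer or medium: YPD; Doses: single compound concentration per well; Timing: 4 h at 37 °C static, read 1 h later; Measured by: AK luminescence; Read-out basis: lysis from increased AK signal; Control set: Clomiphene as positive control.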
PGC1a acetyl inh = lowers PGC1a acetylation signal in U2OS cells | AlphaScreen anti-acetyl-lysine; with virally co-expressed GCN5 acetyltransferase | inhibition, % at 15.6 µM | actives 0.17% (n = 350,000) | AID 651687;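 active = every replicate shows inhibition of at least 40%; inconclusive = mean inhibition at least 40% but some replicate below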;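 note: 0% = neutral control wells and 100% = positive control wells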
* marks the source's active call; other numbers are inactive results; ? = inconclusive; · = no result given; ! = not active in a repeat.

SMILES	Xi reactivation	F508del corr	DENV2 CPE rescue	FN deposit inh	Cneo AK release	PGC1a acetyl inh
Nc1[nH]c(C(=O)c2ccc(Br)cc2)c(-c2ccncc2)c1C(=O)NCCc1c[nH]c2ccccc12	0	0	20*	-5	·	·
COC(=O)N1C(=O)[C@](c2ccsc2)(C(C)C)N1C(=O)OC	0	0	48*	-2	0	8
C[C@@H]1CN([C@@H](C)CO)C(=O)c2cc(N(C)C)ccc2O[C@H]1CN(C)C(=O)Nc1ccc2c(c1)OCO2	0	-1	40*	·	1	11
C[C@@H]1CN([C@H](C)CO)C(=O)Cc2cc(NS(=O)(=O)c3ccc(Cl)cc3)ccc2O[C@H]1CN(C)C(=O)NC1CCCCC1	-1	0	37*	3	-1	-3
CO[C@H]1CN(C)C(=O)c2cc(NC(C)=O)ccc2OC[C@@H](C)N(C(=O)c2ccccc2)C[C@@H]1C	0	·	24*	-10	7	·
CNCC(C)COc1ccccc1OCc1ccccc1 (configuration not stated)	0	1	64*	5	·	·
CC(C)(O)C#Cc1ccc([C@@H]2[C@@H](CO)N3CCCCN(C(=O)c4ccc(F)cc4)C[C@@H]23)cc1	0	2	83*	·	-1	0
Cc1c(OCC(=O)NC(Cc2c[nH]c3ccc(O)cc23)C(=O)O)ccc2c3c(c(=O)oc12)CCC3 (configuration not stated)	0	1	-5	-2	4	-4
O=C(Cc1cccnc1)N1[C@@H](CO)[C@@H]2c3ccccc3NC[C@@H]21	0	-1	24*	·	0	3
C[C@@H]1CN([C@H](C)CO)C(=O)Cc2cc(NS(=O)(=O)c3cn(C)cn3)ccc2O[C@H]1CN(C)C(=O)Nc1ccc2c(c1)OCO2	1	-4	1	·	3	3
C[C@@H]1CN([C@@H](C)CO)C(=O)c2cc(NS(C)(=O)=O)ccc2O[C@@H](C)CCCCO[C@@H]1CN(C)S(=O)(=O)c1ccc(F)cc1	-1	-2	11	·	-9	-4
C[C@H]1CCCCO[C@H](CN(C)Cc2ccncc2)[C@@H](C)CN([C@@H](C)CO)C(=O)c2cc(NS(=O)(=O)c3ccccc3)ccc2O1	0	-1	9	1	-1	73*!
Cc1cc(C(=O)Nc2cccc3c2O[C@H](CN(C)Cc2ccc(C(=O)O)cc2)[C@H](C)CN([C@H](C)CO)C3=O)n(C)n1	-1	0	46*	·	-3	7
CC(C)C#Cc1cnc2c(c1)C(=O)N([C@H](C)CO)C[C@@H](C)[C@@H](CN(C)C(=O)c1cccnc1)O2	-1	-1	7	3	4	1
CCN1C(=O)[C@@H]2[C@@H]3CN(S(=O)(=O)c4ccc(C)cc4)[C@@H](c4ccccc4F)[C@@H]3C(=O)C[C@@H]2C1=O	0	-1	21*	8	30	3
CCOc1ccccc1NC(=O)NNC(=O)c1ccc2ccccc2c1	0	2	?	·	1	·
CO[C@@H]1CN(C)C(=O)c2ccc(NC(=O)c3cccc(F)c3)cc2OC[C@@H](C)N(C(C)=O)C[C@H]1C	1	·	·	·	·	·
Cc1ccc(S(=O)(=O)Nc2ccc3c(c2)CC(=O)N([C@H](C)CO)C[C@H](C)[C@H](CN(C)Cc2ccc(C(=O)O)cc2)O3)cc1	-1	0	·	·	·	-4
C[C@@H]1CCCCO[C@H](CN(C)C(=O)Cc2ccccc2)[C@H](C)CN([C@@H](C)CO)C(=O)c2cc(NS(=O)(=O)c3ccc(Cl)cc3)ccc2O1	0	-1	6	2	0	2
COc1ccc(NC(=O)C(Cl)=C(Cl)Cl)cn1	0	5	3	19	·	-101
COCCOC(=O)N1C(=O)[C@@]2(c3cc(C#CC4(O)CCCCCC4)ccc31)[C@H](c1ccc(OCCO)cc1)N1[C@H](c3ccccc3)[C@H](c3ccccc3)OC(=O)[C@H]1[C@@H]2C(N)=O	·	-3	69*	·	54	-12
O=C(Nc1ccc(F)c(Cl)c1)c1cc(C2CCCN(S(=O)(=O)c3ccccc3)C2)on1 (configuration not stated)	0	0	6	28	0	-15
COc1ccccc1S(=O)(=O)Cc1ccc(C(=O)N2CCN(c3ccc(C)cc3)C(C)C2)o1 (configuration not stated)	0	1	0	5	0	-2
COc1cccc(S(=O)(=O)Nc2ccc3c(c2)[C@H]2C[C@H](CC(=O)N(C)C)O[C@@H](CO)[C@H]2O3)c1	0	0	-3	0	99*	-5
O=C(N[C@H]1CC[C@H](CCNS(=O)(=O)c2ccc(Cl)cc2)O[C@@H]1CO)c1cnccn1	0	0	49*	·	0	1
SMILES	Xi reactivation	F508del corr	DENV2 CPE rescue	FN deposit inh	Cneo AK release	PGC1a acetyl inh
Cc1ccc(OCc2nnc(SCc3cc(=O)[nH]c4ccccc34)n2-c2ccccc2)cc1	0	-1	60*	-10	·	·
CCC(=O)Nc1ccc2c(c1)OC[C@H](C)N(C(=O)c1ccc(F)cc1)C[C@H](C)[C@@H](OC)CN(C)C2=O	0	-2	-2	0	·	1
O=C(c1ccccn1)N1CC(=O)N2[C@H](CO)[C@@H](c3ccc(C#CCc4ccccc4)cc3)[C@@H]2C1	0	-3	11	·	·	-5
O=C(COC(=O)c1cc(Cl)ccc1[N+](=O)[O-])Nc1cccc2ccccc12	0	·	·	5	·	·
O=C(C[C@@H]1CC[C@@H]2[C@H](COC[C@H](O)CN2Cc2cc(F)cc(F)c2)O1)NCc1cccc(F)c1	0	-1	22*	0	0	0
CN1CCN(C(=O)C[C@@H]2C=C[C@H](NC(=O)Cc3ccccn3)[C@@H](CO)O2)CC1	0	0	4	-2	0	·
COc1cccc(NC(=O)CCN2C(=O)C3CC=CCC3C2=O)c1 (configuration not stated)	0	3	29*	-2	-1	4
COc1ccc2c3c(n(C)c2c1)[C@H](CO)NCC31CCN(S(=O)(=O)c2ccc(C)cc2)CC1	0	0	1	·	·	-9
C[C@@H]1CN([C@@H](C)CO)C(=O)Cc2cc(NS(=O)(=O)c3ccccc3)ccc2O[C@@H]1CN(C)Cc1ccc(Cl)c(Cl)c1	0	6	-10	·	85*	-11
CN(C)CC(=O)N1CC[C@@H]2[C@H]1c1cc(-c3ccccc3)ccc1N(C)[C@H]2CO	0	0	-9	-1	-5	0
Cc1cc2oc(C(=O)NCCc3ccc(S(N)(=O)=O)cc3)c(C)c2cc1C	0	12*	3	-7	·	-2
CN1C(=O)c2cc(NC(=O)NC3CCCC3)ccc2OC[C@@H]2O[C@H](CC(=O)O)CC[C@H]21	0	-3	57*	-4	42	-7
CCC(=O)N1CC2(C1)[C@H](c1ccccc1)[C@@H](CO)N2C(=O)c1ccncc1	0	-2	23*	·	·	-1
